Results published in ChEMBL document CHEMBL1129597, “2-[2'-(Dimethylamino)ethyl]-1,2-dihydro- 3H-dibenz[de,h]isoquinoline-1,3-diones with substituents at positions 4, 8, 9, 10, and 11. Synthesis, antitumor activity, and quantitative structure-activity relationships” (J Med Chem, 1996).

How the values were obtained:
[1] = test system: L1210; test: Antitumor activity against sensitive L1210 murine leukemia cell lines.; assay type: functional, cell-based; conditions: Mus musculus
Procedure, shortened: (§1)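 Murine L1210 leukemia cells, sensitive or MDR subline, in culture. Continuous drug exposure during MTT assay. Five concentrations per analogue, six determinations per concentration. The IC50 was derived.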

[2] = test system: MCF7; test: Antitumor activity against human mammary carcinoma doxorubicin-resistant […] breast cell line.; assay type: functional, cell-based
[3] = test system: MCF7; test: Antitumor activity against human mammary carcinoma sensitive […] breast cell line.; assay type: functional, cell-based
[4] = test system: WiDr; test: Activity against human colon carcinoma multi drug resistant (MDR)-WiDr cell line.; assay type: functional, cell-based
[5] = test system: A549; test: Activity against A549 cancer cell line.; assay type: functional, cell-based; conditions: Homo sapiens
[6] = The quotient of the IC50 in the myocytes divided by the mean IC50 in the three cell lines; assay type: functional
Procedure, shortened: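 Calculated index: the myocyte IC50 divided by the mean IC50 across three tumor lines (sensitive L1210, melanoma UACC375, ovarian OVCAR3).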

[7] = test system: UACC-375; test: Antitumor activity against human melanoma UACC375 cell line.; assay type: functional, cell-based
Procedure, shortened: (§2)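 Cultured human tumor cells (melanoma UACC375, ovarian OVCAR3) under continuous drug exposure. Growth was read by sulforhodamine or MTT assay. Five concentrations per analogue, six determinations per concentration. IC50 values were derived from these.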

[8] = test system: OVCAR-3; test: Antitumor activity against human ovarian OVCAR-3 cell lines.; assay type: functional, cell-based; procedure, shortened: as §2
[9] = species on record: Rattus norvegicus; test: Cardiotoxicity measured by the ATP/protein ratio compared with untreated controls using neonatal rat heart myocyte assay.; assay type: functional; design: Cardiotoxicity: unit not given here
Procedure, shortened: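 Neonatal rat heart myocytes exposed to drug for 1 h. The ATP/protein ratio was measured versus untreated control myocytes. IC50 is the concentration reducing this ratio to 50% of control.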

[10] = test system: WiDr; test: Activity against human colon carcinoma sensitive WiDr cell line.; assay type: functional, cell-based
[11] = test system: L1210; test: Antitumor activity against murine leukemia L1210 cell line.; assay type: functional, cell-based; conditions: Mus musculus; procedure, shortened: as §1
[12] = test system: MCF7; test: Antitumor activity against human mammary carcinoma mitoxantrone-resistant […] breast cell line.; assay type: functional, cell-based
[13] = species on record: Mus musculus; test: (§3) Percent increase in life span when given at a dose in P388 leukemia cells of mice; assay type: functional
Procedure, shortened: (§4)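 P388 leukemia in mice, standard NCI protocol: 10^6 leukemia cells given ip; compound given ip in equal doses on days 1, 5 and 9. Highest dose used was 10% below the LD10 for acute toxicity in that mouse species. %ILS = 100 × (treated life span − control life span)/control life span, reported at the highest nontoxic dose.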

[14] = as §3; assay type: functional; procedure, shortened: as §4

IC50 [1] [nM]	IC50 [2] [nM]	IC50 [3] [nM]	IC50 [4] [nM]	IC50 [5] [nM]	IC50 [7] [nM]	IC50 [8] [nM]	IC50 [10] [nM]	IC50 [11] [nM]	SMILES	Toxicity ratio [6]	IC50 [9] [nM]	IC50 [12] [nM]	ILS [13] [%]	Cardiotoxicity [9]	ILS [14] [%]
15	20	13	16	2.2	10	12	11	13	CN(C)CCN1C(=O)c2cccc3cc4ccc(C#N)cc4c(c23)C1=O	9	105	12			
7.7	71	49	140	9.9	90	231	100	7.7	CN(C)CCN1C(=O)c2cccc3cc4cc(Cl)ccc4c(c23)C1=O	14	1540	68			
70	190	70	320	120	1860	348	180	128	CN(C)CCN1C(=O)c2cccc3cc4ccc(-c5ccccc5)cc4c(c23)C1=O			33			
									CN(C)CCN1C(=O)c2cccc3cc4ccccc4c(c23)C1=O [AZONAFIDE]	44	1980		79		
312	59	42	130	31	624	176	40	52	CN(C)CCN1C(=O)c2cccc3cc4ccc(I)cc4c(c23)C1=O	13	4790	49			
25	8.7	13	74	2.5	18	23	9.5	25	CN(C)CCN1C(=O)c2cccc3cc4ccc([N+](=O)[O-])cc4c(c23)C1=O	36	801	14			
5.1	8	58	85	8.2	64	64	17	7.7	CN(C)CCN1C(=O)c2cccc3cc4ccc(Cl)cc4c(c23)C1=O	18	771	48			
189	35	5.8	240	1.7	1220	2130	17	540	CN(C)CCN1C(=O)c2cccc3cc4ccc(O)cc4c(c23)C1=O	>23	> 27000	17			
8.1	25	15	13	4.8	16	6.7	17		CN(C)CCN1C(=O)c2cccc3cc4ccc(F)cc4c(c23)C1=O	45.6	456	12			
189	200	81	270	40	540	1890	100	189	CN(C)CCN1C(=O)c2cccc3cc4cccc(O)c4c(c23)C1=O	18	15400	80			
54	120	73	130	27	163	543	65	54	COc1ccc2c3c4c(cccc4cc2c1)C(=O)N(CCN(C)C)C3=O	<10.3		95		< 2600	
1780	710	340	1000	61	2060	9000	390	617	CN(C)CCN1C(=O)c2cccc3cc4cccc(Cl)c4c(c23)C1=O	1.9	8230	120			
13	67	120	30	4.8	52	52	9	18	COc1cccc2c3c4c(cccc4cc12)C(=O)N(CCN(C)C)C3=O	21	806	5.4			
21	52	38	61	31	52	78	40	52	COc1ccc2cc3cccc4c3c(c2c1)C(=O)N(CCN(C)C)C4=O	182	9100	41			
210	530	190	680	78	390	715	400	245	CN(C)CCNc1ccc2cc3ccccc3c3c2c1C(=O)N(CCN(C)C)C3=O	1.7	734	230			
108	230	83	900	60	270	216	130	67	CN(C)CCN1C(=O)c2cccc3cc4c(O)cccc4c(c23)C1=O	15	2950	120			
5.8	50	49	64	31	44	102	51	14.6	CNCCN1C(=O)c2cccc3cc4ccc(Cl)cc4c(c23)C1=O	28	1430	42			
70	690	350	900	81	182	507	660	179	COc1ccc2cc3ccccc3c3c2c1C(=O)N(CCN(C)C)C3=O			520			
									CN(C)CCN1C(=O)c2cccc3cc4ccc(NC(=O)C(C)(C)C)cc4c(c23)C1=O						105
									O=C1c2c(O)ccc(O)c2C(=O)c2c(NCCNCCO)ccc(NCCNCCO)c21 [MITOXANTRONE]	368	7740		200		
41	140	110	120	14	81	68	120	54	Cc1ccc2cc3cccc4c3c(c2c1)C(=O)N(CCN(C)C)C4=O	16	1000	90			
									CC(=O)Nc1cccc2c3c4c(cccc4cc12)C(=O)N(CCN(C)C)C3=O						109

SMILES	IC50 [1] [nM]	IC50 [2] [nM]	IC50 [3] [nM]	IC50 [4] [nM]	IC50 [5] [nM]	IC50 [7] [nM]	IC50 [8] [nM]	IC50 [10] [nM]	IC50 [11] [nM]	Toxicity ratio [6]	IC50 [9] [nM]	IC50 [12] [nM]	ILS [13] [%]	Cardiotoxicity [9]	ILS [14] [%]
CN(C)CCN1C(=O)c2cccc3cc(N)cc(c23)C1=O [AMONAFIDE]		1800	1100	2200	1100			1100		30	48400	1200	88		
